Assay [1] concerns HIF in IDH1 R132H immortalized human astrocytes. The assay is classed as cell-based. The note with it: 21% oxygen, increasing amounts for 16 hours. Put shortly: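 Immortalized human astrocytes (passage 10) expressing wild-type or mutant IDH1 were dosed with test compound for 16 h before lysis in 50 mM Tris pH 8.0, 120 mM NaCl, 0.5% NP-40 with protease inhibitors. Extracts were run on 10% SDS-PAGE and transferred to nitrocellulose. Blots were blocked in TBS/5% milk, probed with anti-HIF1α monoclonal antibody, and detected by HRP-secondary chemiluminescence.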

In assay [2] the target is T1, EglN1 (Homo sapiens, UniProt Q9GZT9). The assay is classed as biochemical.
T1 sequence (Q9GZT9 whole entry): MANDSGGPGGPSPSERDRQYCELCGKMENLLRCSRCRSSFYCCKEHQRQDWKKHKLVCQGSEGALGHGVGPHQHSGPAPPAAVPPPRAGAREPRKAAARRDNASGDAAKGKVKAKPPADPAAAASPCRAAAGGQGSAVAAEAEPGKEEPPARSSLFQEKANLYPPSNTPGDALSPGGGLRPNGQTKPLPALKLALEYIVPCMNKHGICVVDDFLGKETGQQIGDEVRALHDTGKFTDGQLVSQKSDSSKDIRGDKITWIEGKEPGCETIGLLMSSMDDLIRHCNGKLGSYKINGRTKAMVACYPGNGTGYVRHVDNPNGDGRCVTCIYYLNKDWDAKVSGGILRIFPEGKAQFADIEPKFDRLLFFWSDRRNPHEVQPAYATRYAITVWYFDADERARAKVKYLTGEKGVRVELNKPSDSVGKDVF
In assay [3] the target is T2, EglN2 (Homo sapiens, UniProt Q96KS0). Type of assay: biochemical. To be noted: low mM concentrations, reactions lacking exogenous 2-OG.
T2 sequence (Q96KS0 whole entry): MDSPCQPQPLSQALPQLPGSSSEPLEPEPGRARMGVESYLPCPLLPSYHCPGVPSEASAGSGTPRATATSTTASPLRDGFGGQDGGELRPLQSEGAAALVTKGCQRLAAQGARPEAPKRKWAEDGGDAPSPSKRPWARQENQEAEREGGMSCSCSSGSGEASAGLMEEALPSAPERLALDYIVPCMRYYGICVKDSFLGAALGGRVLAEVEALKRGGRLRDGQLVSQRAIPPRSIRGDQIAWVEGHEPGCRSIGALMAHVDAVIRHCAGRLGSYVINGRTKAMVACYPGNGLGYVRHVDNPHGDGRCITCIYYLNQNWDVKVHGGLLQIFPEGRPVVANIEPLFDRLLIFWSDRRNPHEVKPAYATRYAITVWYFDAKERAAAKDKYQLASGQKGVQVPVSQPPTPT
The target in assay [4] is T1, EglN1. The assay is classed as biochemical. The source holds these as a separate data set.
The target of assay [5] is T2, EglN2. The assay is classed as biochemical. To be noted: standard assay conditions, 10 μM 2-OG.
The target in another assay is EglN3 (Homo sapiens, UniProt Q9H6Z9). The assay is classed as biochemical. The note with it: standard assay conditions, 10 μM 2-OG.
Sequence of EglN3 (Q9H6Z9 whole entry): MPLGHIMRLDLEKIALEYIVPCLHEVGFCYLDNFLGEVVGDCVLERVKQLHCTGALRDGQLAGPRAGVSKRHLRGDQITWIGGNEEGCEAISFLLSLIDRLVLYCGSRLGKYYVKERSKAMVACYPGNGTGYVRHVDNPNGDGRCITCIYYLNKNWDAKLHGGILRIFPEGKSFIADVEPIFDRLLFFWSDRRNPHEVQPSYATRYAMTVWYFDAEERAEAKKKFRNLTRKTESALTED
The subject of assay [6] is collagen P4H-I. The assay can be described thus: Inhibition of collagen P4H-I, 14CO2 release. Type of assay: biochemical, human. The note with it: in vitro; 100 µM 2-oxo-[1-14C]glutarate.
The test system of another assay is Tet1. The assay can be described thus: Inhibition of Tet1, 14CO2 release, double stranded oligonucleotide substrate. To be noted: in vitro; 120 µM 2-oxo-[1-14C]glutarate. The assay is classed as biochemical, murine.
A further assay deals with Tet2. The assay can be described thus: Inhibition of Tet2, 14CO2 release, double stranded oligonucleotide substrate. The assay is classed as biochemical, murine. To be noted: in vitro; 120 µM 2-oxo-[1-14C]glutarate.
The test system of the next assay is FIH. The assay can be described thus: Inhibition of FIH, 14CO2 release, synthetic peptide substrate. To be noted: in vitro; 10 µM 2-oxo-[1-14C]glutarate. The assay is classed as biochemical, human.
Assay [7] concerns JMJD2D histone demethylase. Briefly: JMJD2D histone demethylase activity. The assay is classed as biochemical. The note with it: data not shown; for Inhibition of JMJD2D histone demethylase (in words): in vitro.
The subject of assay [8] is collagen P4H-I. The assay is classed as biochemical, human. The note with it: no exogenous 2-OG.

Data on three compounds can be found in article PMC3656605 (Nature, 2012).

With `COC(=O)CNC(=O)C(=O)OC` [DMOG], in assay [1], the “Resistance of R132H-expressing cells to the agent (HIF immunoblot)” value was “relatively resistant”.
As to `O=C(O)CC[C@@H](O)C(=O)O` [R-2HG, R-2-hydroxyglutarate], the “Prolyl hydroxylation of HIF1α by EglN1” value on EglN1 [2] (increasing R-2HG with 10 μM 2-OG, concentrations as high as 100 mM) is recorded as “without decreasing”. The “Promotion of EglN1 activity” value at EglN1 [2] (low mM concentrations, reactions lacking exogenous 2-OG) is listed as “promoted”. Besides, on EglN2 [3], the “Promotion of EglN2 activity” value was “promoted”. In addition, at EglN1 [4] (increasing amounts of R-2HG added to 10 μM 2-oxo-[1-14C]glutarate), the “Release of 14CO2 in EglN1 assays” value is listed as “progressively decreased”. Further, the IC50 – broadly, the concentration needed to halve the response being measured – on EglN2 [5] (read-out: IC50, EglN2 inhibition) is greater than 5 mM; at EglN3 (read-out: IC50, EglN3 inhibition), greater than 5 mM. Further, the “Inhibition of collagen prolyl 4-hydroxylases (in words)” value in the assay on collagen P4H-I [6] is given as “inhibit”. Further, the “Inhibition of TET1 methyl cytosine hydroxylase (in words)” value in the assay with Tet1 is on record as “inhibit”. In addition, the “Inhibition of TET2 methyl cytosine hydroxylase (in words)” value in the assay on Tet2 is reported as “inhibit”. Further, the “Inhibition of HIF asparaginyl hydroxylase FIH (in words)” value in the assay with FIH was “inhibit”. Besides, the “Promotion of JMJD2D histone demethylase activity” value in assay [7] is listed as “did not promote”. The “Inhibition of JMJD2D histone demethylase (in words)” value in assay [7] is listed as “inhibit”. The “Promotion of collagen prolyl 4-hydroxylase activity” value with collagen P4H-I [8] is listed as “did not promote”.
As for `O=C(O)CC[C@H](O)C(=O)O` [S-2HG, S-2-hydroxyglutarate], the “Inhibition of EglN1 (in words)” value at EglN1 [4] (standard assay conditions, 10 μM 2-OG) is given as “micromolar to low millimolar inhibitor”. The “Inhibition of EglN2 (in words)” value on EglN2 [5] is listed as “micromolar to low millimolar inhibitor”. Further, the “Inhibition of EglN3 (in words)” value at EglN3 is “micromolar to low millimolar inhibitor”. For the same compound, in the assay with collagen P4H-I [6], the “Inhibition of collagen prolyl 4-hydroxylases (in words)” value was “inhibit”. Besides, the “Inhibition of TET1 methyl cytosine hydroxylase (in words)” value with Tet1 was “inhibit”. Further, the “Inhibition of TET2 methyl cytosine hydroxylase (in words)” value with Tet2 is “inhibit”. Also, in the assay on FIH, the “Inhibition of HIF asparaginyl hydroxylase FIH (in words)” value is “inhibit”. The “Inhibition of JMJD2D histone demethylase (in words)” value in [7] is recorded as “inhibit”.
